Compound activity (PubChem)
Shown are actives, neighbours in structure and some others; about 0.55% of the full set was active somewhere.
OXTR potentiate: potentiates the human oxytocin receptor response | P30559 | CHO-OTR cells, Fluo-8 calcium fluorescence, potentiator mode; 0% = oxytocin EC15, 100% = EC100 | activation, % at 3 µM | 0.061% of 320,000 active;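 active means activation above that plate's cutoff, the mean activation of tested compounds plus 3 SD, cut at about 6.6% in these data, passing the limit was not always enough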;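 further: 100% uses oxytocin at 75 nM as the full agonist control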
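System: human OTR in CHO cells; Also added: sub-maximal oxytocin, roughly EC15; Timing: compound 6 min at room temperature before oxytocin, 100 s read; Technique: Fluo-8 intracellular calcium fluorescence, ex 470-495, em 515-575 nm; Controls: oxytocin EC15 low and EC100 high; Replication: singlicate.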
OXTR ag: agonists of human oxytocin receptor; CHO-OTR cells, Fluo-8 calcium fluorescence; normalized: DMSO 0%, oxytocin 100%; activation, % at 3 µM; 0.32% of 320,000 active; AID 2435;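 active means activation above the mean of all tested compounds plus 3 SD, cutoff set per screening run, cut at about 20% in these data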;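 further: peak over basal fluorescence ratio from a 100 s FLIPR kinetic read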
V1aR counter: V1a receptor agonism, counter-screen for OXTR agonists; AID 2797; 0.25% of 320,000 active; P37288; activation, % at 3 µM; CHO-V1R cells, Fluo-8 calcium fluorescence, agonist mode; 0% DMSO, 100% 3 nM vasopressin;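 active means activation above the mean activation of all tested compounds plus 3 SD, per screening run, cut at about 20% in these data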;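 further: signal is peak over basal fluorescence ratio across a 100 second FLIPR read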
TRPN1 ag: agonists of zebrafish TRPN1 channel; HEK293 zebrafish TRPN1-YFP, Fluo-8 calcium fluorescence; 100% = response to 87 µM carbachol; activation, % at 3 µM; 0.18% of 220,000 active; AID 1424;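 active means activation above its plate's cutoff, the mean activation of test wells on that plate plus 3 SD, cut at about 19% in these data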;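 further: 0% = DMSO alone and 100% = 87 µM carbachol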
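Material: zebrafish TRPN1-YFP in HEK293 cells; Doses: single test compound dose, 3 µM nominal, 0.3% DMSO; Timing: dye loading 1 h at 37 °C, then 30 min room temperature; Technique: intracellular calcium fluorescence with Fluo-8; Benchmarks: high carbachol 87 µM, low DMSO alone.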
TRPML3 agonist: agonists of human TRPML3 channel; 0.29% of 220,000 active; activation, % at 3 µM; AID 1448; HEK293 TRPML3-YFP, Fluo-8 calcium fluorescence; 100% = the carbachol control signal;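 active means activation above its plate's cutoff, the mean activation of the plate's test wells plus 3 SD, cut at about 12% in these data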;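 further: 0% = DMSO only wells and 100% = carbachol wells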
Target sequence (Q8TDD5 whole entry, looked up): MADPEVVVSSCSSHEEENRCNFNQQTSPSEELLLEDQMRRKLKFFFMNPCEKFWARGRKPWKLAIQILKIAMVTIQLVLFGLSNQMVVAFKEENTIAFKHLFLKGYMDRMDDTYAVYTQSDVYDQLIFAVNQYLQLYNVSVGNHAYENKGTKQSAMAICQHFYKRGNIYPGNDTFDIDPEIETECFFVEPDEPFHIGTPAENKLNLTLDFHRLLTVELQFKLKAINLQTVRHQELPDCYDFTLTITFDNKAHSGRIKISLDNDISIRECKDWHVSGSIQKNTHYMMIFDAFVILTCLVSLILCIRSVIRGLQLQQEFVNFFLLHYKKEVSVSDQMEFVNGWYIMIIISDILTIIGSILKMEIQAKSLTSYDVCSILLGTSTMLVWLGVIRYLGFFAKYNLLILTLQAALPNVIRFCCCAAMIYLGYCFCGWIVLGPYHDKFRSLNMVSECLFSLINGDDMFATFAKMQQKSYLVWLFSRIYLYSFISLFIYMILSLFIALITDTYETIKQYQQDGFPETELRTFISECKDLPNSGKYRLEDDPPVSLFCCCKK
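Test system: HEK293 cells stably carrying human TRPML3-YFP; Doses: single dose, 3 µM final nominal compound, 0.3% DMSO final; Schedule: dye loading 1 h 37 °C then 30 min ambient, 125 s read; Technique: Fluo-8 calcium fluorescence; Benchmarks: high control carbachol 87 µM, low control DMSO.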
* = called active by the depositor; x = no result shown.

SMILES	OXTR potentiate	OXTR ag	V1aR counter	TRPN1 ag	TRPML3 agonist
CCCn1c(=O)c(C(=O)NNC(=O)c2ccccc2Cl)c(O)c2ccccc21	-16	40*	30*	x	x
O[C@@H](c1cc(C(F)(F)F)nc2c(C(F)(F)F)cccc12)[C@H]1CCCCN1	-18	17	9	x	x
COc1cc(OC)c(-c2c3cc(O)c(=O)cc-3oc3cc(O)c(O)cc23)cc1OC	-12	390*	389*	291*	206*
O=C(N/N=C/c1ccc(O)cc1)c1ccc(COc2cc(Cl)ccc2Cl)o1	-23	33*	33*	24*	10
C=CCn1c(SCC)nc(O)cc1=O	-5	29*	60*	1	1
N#C/C(=N\Nc1ccc(Cl)cc1)C(N)=S	-18	17	13	25*	16*
CC(O)CNCc1ccc(-c2ccccc2)cc1 (centres undefined)	-3	4	3	2	0
N#CCCN(Cc1cccnc1)C(=S)NC1CC2C=CC1C2 (centres undefined)	-8	-2	0	1	1
C=C1CCN([C@@H](CC(C)C)C(=O)Nc2nc3ccc(Cl)cc3s2)S(=O)(=O)c2ccccc21	1	0	2	x	x
CCN(CC)c1ccc(/C=C2\C(=O)c3ccc(C(=O)O)cc3C2=O)cc1	-12	161*	66*	69*	23*
O=[N+]([O-])c1ccc(/C=C/C2=NN(c3ccccc3)C(c3ccco3)C2)cc1 (centres undefined)	-11	34*	27*	6	2
COc1ccc(Cc2nnc(NC(=O)CSc3ccc(C)cc3)s2)cc1OC	-28	57*	77*	10	2
CCN1CCN(Cc2c(O)ccc3c(C)cc(=O)oc23)CC1	1	0	7	x	x
CC1(C)NC(=O)N(Cc2cc(=O)n3ccsc3n2)C1=O	1	0	0	-1	1
Cn1cccc1/C=N/n1c(-c2ccco2)n[nH]c1=S	0	0	-1	2	7
O=C(c1ccc(S(=O)(=O)Nc2ccccc2)cc1)N1CCCC(C(F)(F)F)C1 (centres undefined)	-16	36*	43*	x	x
Oc1ccc(C23CCCC2C2(CCCC2)c2ccc(O)cc2O3)c(O)c1 (centres undefined)	-15	39*	28*	x	x
CC(C)c1c(C(=O)N/N=C/c2ccoc2)nnn1-c1nonc1N	-10	3	1	x	x
CCOC(=O)Cn1c(=O)c2c(nc(Br)n2Cc2ccccc2)n(C)c1=O	x	x	x	1	1
CC1(c2ccc(OC(F)F)cc2)NC(=O)N(CC(=O)Nc2cccnc2Cl)C1=O (centres undefined)	-22	60*	48*	x	x
CC(C)n1nc(C(=O)NC2CCCCCC2)c2ccccc2c1=O	1	-2	-2	x	x
Cc1cc(C)nc(/N=C(\N)Nc2ccc(S(=O)(=O)O)cc2)n1	x	x	x	1	1
Cc1c(Nc2cc(=O)oc3ccccc23)c(=O)n(-c2ccccc2)n1C	-8	0	1	0	1
COC(=O)c1cc(NC(=S)NCc2ccc(Cl)cc2)cc(C(=O)OC)c1	-10	17	14	12	2
CC1=C/C(=C\C=C(C#N)C#N)N(C)c2ccccc21	-9	23*	32*	27*	17*
SMILES	OXTR potentiate	OXTR ag	V1aR counter	TRPN1 ag	TRPML3 agonist
CCCc1nn(C)c(C(=O)Nc2cccc3ccccc23)c1Cl	-12	-2	0	0	0
COc1cc(/C=C2\SC(=S)N(C(C(=O)O)c3ccccc3)C2=O)ccc1O (centres undefined)	-12	33*	49*	40*	27*
Cc1ccc(NS(=O)(=O)c2ccc(C(=O)N3CCC3)cc2)cc1	-13	4	6	x	x
N#C/C(=C\c1ccc(N2CCCCC2)o1)C(=O)Nc1cccc(Br)c1	-21	187*	199*	20*	14*
CCOC(=O)c1c(CSC(=N)N)n(-c2ccc(C)cc2)c2cc(Br)c(OC(C)=O)cc12	-23	32*	22*	6	2
CC(=O)c1sc(NC(=O)Cc2c(F)cccc2Cl)nc1C	-2	-1	-1	x	x
Nc1c(C(=O)c2ccc(Cl)cc2)sc2nsc(SCCN3CCOCC3)c12	-8	5	5	23*	11
O=[N+]([O-])c1ccc(N=Nc2c(Cl)cc(O)cc2Cl)cc1	-9	18	13	20*	16*
N#C/C(=C\c1ccc(N2CCCCC2)o1)C(N)=O	-2	3	7	4	4
COc1ccc2c(c1)c(C(=O)CN1CCc3ccccc3C1)c(C)n2C	-2	0	0	-1	0
CC(C)NC(=O)NC(=O)COc1c(F)c(F)cc(F)c1F	-10	-1	-1	0	17*
C=CCN1C(=O)/C(=C/C=C2/N(CC)c3ccc(S(=O)(=O)N(C)C)cc3N2CC)SC1=S	-20	30*	26*	11	4
CCOC(=O)CC1C(=O)NCCN1C(=O)c1cc2c(=O)n3cccc(C)c3nc2s1 (centres undefined)	-5	-1	1	1	0
CC(C)(C)CC(=O)Nc1nnc(C(F)(F)F)s1	-17	-1	-1	0	0
CC1(c2ccc(OC(F)F)cc2)NC(=O)N(CC(=O)Nc2ccc(N3CCCCC3)cc2)C1=O (centres undefined)	-21	27*	27*	x	x
Cc1cccc(NC(=S)NC(=O)CCc2ccccc2)c1	-9	-3	-1	-1	0
CCOC(=O)c1nn(-c2ccccc2)c2nnc(Cc3ccc(C)cc3)c(=O)n12	12*	-3	0	0	0
C#CCOCCOCCOCCNc1nc(N2CCN(C(=O)CCCCCCCCCCNC(=O)[C@H]([C@@H](C)CC)n3cc(CCCCCN)nn3)CC2)nc(N2CCN(C(=O)CCCCCCCCCCNC(=O)[C@H](CO)n3cc(CCCCCN)nn3)CC2)n1	-18	22*	46*	x	x
COC(=O)c1ccc2c(=O)[nH]c(CSc3nnc(C(F)(F)F)n3C)nc2c1	3	0	0	0	1
CCC(C)(C(=O)NC1CCCCC1)N(C(=O)Cc1cccs1)c1ccccc1 (centres undefined)	-12	23*	18	-1	-1
CCN(CC)c1ccc2c(c1)OC(N)=C(C#N)C2c1cccnc1 (centres undefined)	-12	52*	33*	12	8
O=C(N/N=C/c1ccncc1)c1sc2ccccc2c1Cl	-8	0	0	x	x
COc1ccc(C2SCCN2C(=S)Nc2cccc(C(F)(F)F)c2)cc1 (centres undefined)	-14	39*	22*	6	3
COc1ccc(C)cc1NC(=O)NC1CCN(Cc2ccccc2)CC1	-5	4	2	2	0
O=C1c2cccc3c(N4CCCCC4)ccc(c23)C(=O)N1c1cccc(O)c1	-13	33*	40*	70*	33*
